Assay results reported in ChEMBL document CHEMBL1150377, “Design of antiangiogenic hypoxic cell radiosensitizers: 2-nitroimidazoles containing a 2-aminomethylene-4-cyclopentene-1,3-dione moiety” (Bioorg Med Chem, 2008).

Legend:
[1] = molecular target: Epidermal growth factor receptor (Homo sapiens, UniProt P00533); test: Inhibition of human A431 cell EGFRK assessed as 32P phosphorylation by scintillation counter; assay type: cell-based; conditions: a-431
Method in brief: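 Solubilized A431 cell lysate, debris removed, incubated with or without EGF for 30 min at 25 °C. Reaction started with [γ-³²P]ATP, 10 min at 0 °C. After stopping and washing, receptor phosphorylation measured as ³²P by scintillation counting.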

[2] = molecular target: 72 kDa type IV collagenase (Homo sapiens, UniProt P08253); test: Inhibition of human bowes melanoma cell MMP2
Chain of 72 kDa type IV collagenase (P08253 whole entry): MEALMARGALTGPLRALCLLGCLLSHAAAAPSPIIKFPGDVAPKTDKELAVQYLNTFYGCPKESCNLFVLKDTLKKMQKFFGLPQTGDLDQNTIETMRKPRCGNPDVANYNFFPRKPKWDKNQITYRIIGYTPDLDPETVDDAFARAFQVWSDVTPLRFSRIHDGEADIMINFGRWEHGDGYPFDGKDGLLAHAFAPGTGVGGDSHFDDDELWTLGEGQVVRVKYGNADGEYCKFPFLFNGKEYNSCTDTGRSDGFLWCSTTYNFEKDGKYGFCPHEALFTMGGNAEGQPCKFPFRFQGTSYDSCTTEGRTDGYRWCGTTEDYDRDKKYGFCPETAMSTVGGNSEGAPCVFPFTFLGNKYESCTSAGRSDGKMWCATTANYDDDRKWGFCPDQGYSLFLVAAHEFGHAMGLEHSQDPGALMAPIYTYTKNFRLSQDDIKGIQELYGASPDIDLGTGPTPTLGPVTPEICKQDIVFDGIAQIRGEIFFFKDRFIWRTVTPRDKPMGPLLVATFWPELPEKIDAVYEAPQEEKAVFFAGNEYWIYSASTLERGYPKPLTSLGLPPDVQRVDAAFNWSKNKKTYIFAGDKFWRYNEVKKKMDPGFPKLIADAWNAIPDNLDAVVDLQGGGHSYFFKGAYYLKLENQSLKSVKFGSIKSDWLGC

[3] = molecular target: Vascular endothelial growth factor receptor 1 (Homo sapiens, UniProt P17948); test: Inhibition of Flt1 expressed in mouse NIH3T3 cells by autoradiography; assay type: cell-based
Chain of Vascular endothelial growth factor receptor 1 (P17948 whole entry): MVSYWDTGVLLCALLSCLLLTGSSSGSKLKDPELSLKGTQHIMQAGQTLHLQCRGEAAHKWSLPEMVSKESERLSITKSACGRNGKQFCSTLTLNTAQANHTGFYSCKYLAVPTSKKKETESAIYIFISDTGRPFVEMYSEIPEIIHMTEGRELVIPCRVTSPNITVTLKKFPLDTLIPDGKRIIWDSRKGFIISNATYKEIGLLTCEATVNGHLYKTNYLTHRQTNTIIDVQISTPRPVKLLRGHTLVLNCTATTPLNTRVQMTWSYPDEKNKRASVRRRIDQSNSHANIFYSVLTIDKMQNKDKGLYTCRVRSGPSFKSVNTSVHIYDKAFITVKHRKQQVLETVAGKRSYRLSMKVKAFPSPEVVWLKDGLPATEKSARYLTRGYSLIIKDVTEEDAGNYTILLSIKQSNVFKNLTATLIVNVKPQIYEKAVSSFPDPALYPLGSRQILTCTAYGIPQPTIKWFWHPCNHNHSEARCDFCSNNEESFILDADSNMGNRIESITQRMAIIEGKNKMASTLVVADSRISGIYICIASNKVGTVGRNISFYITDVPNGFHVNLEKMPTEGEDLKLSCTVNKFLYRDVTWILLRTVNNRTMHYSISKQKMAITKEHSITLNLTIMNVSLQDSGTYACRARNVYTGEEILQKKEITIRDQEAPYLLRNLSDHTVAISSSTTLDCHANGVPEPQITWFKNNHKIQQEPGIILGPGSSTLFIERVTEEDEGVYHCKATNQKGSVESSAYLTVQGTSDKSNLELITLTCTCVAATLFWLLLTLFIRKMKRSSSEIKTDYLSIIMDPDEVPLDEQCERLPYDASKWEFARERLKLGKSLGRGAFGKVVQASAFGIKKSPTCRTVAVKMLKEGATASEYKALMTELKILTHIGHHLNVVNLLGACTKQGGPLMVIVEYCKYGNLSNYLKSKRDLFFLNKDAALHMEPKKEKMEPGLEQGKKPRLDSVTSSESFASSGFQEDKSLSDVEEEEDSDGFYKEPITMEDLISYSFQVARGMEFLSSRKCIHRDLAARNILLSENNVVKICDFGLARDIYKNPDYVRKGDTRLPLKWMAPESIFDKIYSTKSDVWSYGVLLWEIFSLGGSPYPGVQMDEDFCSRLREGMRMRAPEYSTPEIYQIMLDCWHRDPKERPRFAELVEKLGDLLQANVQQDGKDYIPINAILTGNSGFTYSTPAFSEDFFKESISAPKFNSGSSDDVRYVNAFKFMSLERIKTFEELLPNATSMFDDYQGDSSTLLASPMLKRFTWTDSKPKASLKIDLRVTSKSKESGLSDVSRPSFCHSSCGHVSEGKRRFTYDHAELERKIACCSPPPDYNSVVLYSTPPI

[4] = molecular target: Matrix metalloproteinase-9 (Bos taurus, UniProt P52176); test: Inhibition of bovine arterial endothelial cell MMP9; assay type: cell-based
Chain of Matrix metalloproteinase-9 (P52176 whole entry): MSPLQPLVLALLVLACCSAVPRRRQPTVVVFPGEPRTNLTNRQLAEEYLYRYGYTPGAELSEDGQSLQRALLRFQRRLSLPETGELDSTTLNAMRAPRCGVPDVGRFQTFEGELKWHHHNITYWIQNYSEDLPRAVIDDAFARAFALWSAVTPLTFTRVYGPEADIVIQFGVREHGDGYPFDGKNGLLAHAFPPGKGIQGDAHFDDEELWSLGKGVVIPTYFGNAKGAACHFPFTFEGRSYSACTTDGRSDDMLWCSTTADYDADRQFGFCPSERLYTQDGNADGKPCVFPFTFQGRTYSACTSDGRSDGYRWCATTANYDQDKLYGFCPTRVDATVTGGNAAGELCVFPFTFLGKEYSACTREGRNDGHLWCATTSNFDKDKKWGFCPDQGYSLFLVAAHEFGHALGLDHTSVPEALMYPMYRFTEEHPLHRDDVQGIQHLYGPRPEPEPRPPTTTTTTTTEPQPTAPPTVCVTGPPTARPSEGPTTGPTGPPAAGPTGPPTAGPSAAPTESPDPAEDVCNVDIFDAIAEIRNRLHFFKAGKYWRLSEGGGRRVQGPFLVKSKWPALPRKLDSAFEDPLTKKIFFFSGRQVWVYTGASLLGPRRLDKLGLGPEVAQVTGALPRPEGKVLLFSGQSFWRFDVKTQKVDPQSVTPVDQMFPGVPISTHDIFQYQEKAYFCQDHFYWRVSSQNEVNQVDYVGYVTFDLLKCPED

[5] = Radiosensitizing activity in mouse EMT6/KU cells assessed as enhancement ratio reducing surviving fraction of cells at […] after 5 to 7 days; assay type: functional
Method in brief: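 They were then irradiated with 6 MV X-rays at 2.0 Gy/min, replated, and scored for colonies after 5–7 days. Survival curves were least-squares fitted. ER is the ratio of radiation doses giving 1% survival.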

Gallus gallus = species: Gallus gallus; test: Antiangiogenic activity in chick embryo chorioallantoic membrane assessed as number of eggs showing 3 mm avascular zone at 100 ug relative to control; assay type: functional, tissue-based
Method in brief: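 Chick CAM assay on 4-day-old embryos in shell; 10 µL sample in 1% methyl cellulose/0.9% NaCl applied inside a ring on the CAM, 48 h at 37.6 °C, then fat emulsion injected to show vessels. Six eggs per group, repeated more than three times. Inhibition (%) = eggs with ≥3 mm avascular zone around ring / eggs in group ×100.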

[6] = Radiosensitizing activity in mouse EMT6/KU cells assessed as enhancement ratio reducing surviving fraction of cells at 1 mM after 5 to 7 days; assay type: functional
Method in brief: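 EMT6/KU cells at 2×10⁶ cells/mL in drug-containing MEM in glass tubes, made hypoxic with 95% N₂/5% CO₂ for 60 min. Irradiated with 6 MV X-rays at 2.0 Gy/min, then plated. After 5–7 days replated for colony formation. Survival curves fitted by least squares; ER = ratio of radiation doses giving 1% survival.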

Chain of Epidermal growth factor receptor (P00533 whole entry): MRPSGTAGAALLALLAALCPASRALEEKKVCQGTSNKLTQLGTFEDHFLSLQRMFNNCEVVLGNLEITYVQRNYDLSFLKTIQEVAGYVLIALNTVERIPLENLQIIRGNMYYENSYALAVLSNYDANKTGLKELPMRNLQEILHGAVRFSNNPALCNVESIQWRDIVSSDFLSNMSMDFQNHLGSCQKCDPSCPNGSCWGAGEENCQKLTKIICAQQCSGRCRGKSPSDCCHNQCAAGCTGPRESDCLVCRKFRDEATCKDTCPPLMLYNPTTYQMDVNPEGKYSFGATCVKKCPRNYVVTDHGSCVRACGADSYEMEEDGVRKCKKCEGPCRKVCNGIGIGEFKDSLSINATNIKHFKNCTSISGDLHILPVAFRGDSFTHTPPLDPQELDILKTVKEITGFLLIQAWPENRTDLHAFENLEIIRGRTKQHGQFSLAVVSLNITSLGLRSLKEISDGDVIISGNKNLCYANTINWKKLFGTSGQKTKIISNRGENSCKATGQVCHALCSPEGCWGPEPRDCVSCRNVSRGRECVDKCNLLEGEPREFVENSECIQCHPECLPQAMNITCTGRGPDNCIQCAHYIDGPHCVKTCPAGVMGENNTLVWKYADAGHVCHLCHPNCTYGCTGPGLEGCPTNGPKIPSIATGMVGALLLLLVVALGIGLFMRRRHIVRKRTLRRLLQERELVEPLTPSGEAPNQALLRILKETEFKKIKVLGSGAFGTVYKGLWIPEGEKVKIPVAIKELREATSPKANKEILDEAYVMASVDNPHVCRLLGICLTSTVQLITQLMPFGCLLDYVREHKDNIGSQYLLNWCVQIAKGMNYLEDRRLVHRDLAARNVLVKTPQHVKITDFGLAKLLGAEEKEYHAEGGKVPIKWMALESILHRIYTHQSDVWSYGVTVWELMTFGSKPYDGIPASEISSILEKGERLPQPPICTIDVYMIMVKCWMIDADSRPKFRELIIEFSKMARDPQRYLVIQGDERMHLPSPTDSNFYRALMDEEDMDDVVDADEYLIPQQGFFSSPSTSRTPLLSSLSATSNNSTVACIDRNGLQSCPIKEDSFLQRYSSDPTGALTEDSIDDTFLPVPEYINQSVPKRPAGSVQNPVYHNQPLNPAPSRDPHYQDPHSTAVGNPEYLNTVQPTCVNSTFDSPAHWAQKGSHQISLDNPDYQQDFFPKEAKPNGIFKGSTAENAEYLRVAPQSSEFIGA

| IC50 [1] [µM⁻¹] | IC50 [2] [µM⁻¹] | IC50 [3] [µM⁻¹] | IC50 [4] [µM⁻¹] | SMILES | Ratio [5] | inhibition (Gallus gallus) [%] | Ratio [6] |
| --- | --- | --- | --- | --- | --- | --- | --- |
|  | 24 | 23.4 | 53 | COC[C@@H](Cn1ccnc1[N+](=O)[O-])OC(=O)c1ccc(NC=C2C(=O)C=CC2=O)cc1 |  |  |  |
|  | > 240 |  | > 240 | COC[C@@H](Cn1ccnc1[N+](=O)[O-])OC(=O)c1ccc(NC(=O)C(F)(F)F)cc1 | 2.02 | 43 |  |
| 18.4 | 183 | 184 | 103 | CC(C)(C)c1ccc(OC[C@H](Cn2ccnc2[N+](=O)[O-])OC(=O)c2ccc(NC=C3C(=O)C=CC3=O)cc2)cc1 |  |  |  |

Second part, the compound before the results:

| SMILES | IC50 [1] [µM⁻¹] | IC50 [2] [µM⁻¹] | IC50 [3] [µM⁻¹] | IC50 [4] [µM⁻¹] | Ratio [5] | inhibition (Gallus gallus) [%] | Ratio [6] |
| --- | --- | --- | --- | --- | --- | --- | --- |
| COC[C@H](Cn1ccnc1[N+](=O)[O-])OC(=O)c1ccc(NC=C2C(=O)C=CC2=O)cc1 | 23 |  |  |  |  |  |  |
| CC(C)(C)c1ccc(OC[C@@H](Cn2ccnc2[N+](=O)[O-])OC(=O)c2ccc(NC=C3C(=O)C=CC3=O)cc2)cc1 | 1.8 |  | 18.4 | 67 |  |  |  |
| COC[C@H](Cn1ccnc1[N+](=O)[O-])OC(=O)c1ccc(NC(=O)C(F)(F)F)cc1 |  | > 240 |  | > 240 | 1.84 | 83 |  |
| O=C(Cn1ccnc1[N+](=O)[O-])NCCO [ETANIDAZOLE] |  |  |  |  |  |  | 1.72 |
